Calls of active or inactive are those of the source. The rule behind the calls is not given here.
Assays:
[1] = Acute toxicity in BALB/c mouse assessed as mortality at 120 mg/kg, ip administered as single dose; type: organism-based; settings: in vivo
[2] = system: CT26; assay: Antitumor activity against mouse CT26 cells implanted in BALB/c mouse assessed as tumor growth inhibition at 50 ug, ip administered once a week and measured every 3 days for 23 days relative to control; type: functional; settings: dose 50 µg; time 23 day
Summary of the method: (§1)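 Subcutaneous CT26 tumours were grown in BALB/c mice, with cells cultured in DMEM/10% FBS. At a mean tumour size of 100 mm³, mice were randomised (n = 5/group). Agonist was given ip once weekly; anti-PD-1 or IgG isotype was given ip at 200 μg twice weekly. Tumour volume (V = 1/2ab²) was measured every 3 days. Mice were euthanised at 2000 mm³.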

[3] = target: T1, TLR7 and TLR8 (Homo sapiens) (UniProt Q9NYK1+Q9NR97); assay: Agonist activity at human TLR7/8 expressed in human PBMC cells assessed as induction of INFgamma production at 0.1 to 32 ug/ml incubated for 12 hrs by multiplexed immunoassay; type: cell-based; settings: filed as agonist, dose 0.1-32 µg/ml
Summary of the method: (§2)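 Healthy-volunteer PBMCs from a single donor were isolated by Ficoll−Hypaque gradient and plated at 2.0 × 10⁶ cells/mL. They were stimulated for 12 h with escalating compound concentrations. Supernatants were assayed in duplicate on a 41-analyte magnetic bead cytokine/chemokine panel read by Luminex. EC_max is the concentration giving maximal cytokine induction.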

[4] = target: T1, TLR7 and TLR8 (Homo sapiens); assay: Agonist activity at human TLR7/8 expressed in human PBMC cells assessed as induction of IL-12 production at 0.1 to 32 ug/ml incubated for 12 hrs by multiplexed immunoassay; type: cell-based; settings: filed as agonist, dose 0.1-32 µg/ml; summary of the method: as §2
[5] = target: T1, TLR7 and TLR8 (Homo sapiens); assay: Agonist activity at human TLR7/8 expressed in human PBMC cells assessed as induction of IL-1beta production at 0.1 to 32 ug/ml incubated for 12 hrs by multiplexed immunoassay; type: cell-based; settings: filed as agonist, dose 0.1-32 µg/ml; summary of the method: as §2
[6] = target: T1, TLR7 and TLR8 (Homo sapiens); assay: Agonist activity at human TLR7/8 expressed in human PBMC cells assessed as induction of IL-6 production at 0.1 to 32 ug/ml incubated for 12 hrs by multiplexed immunoassay; type: cell-based; settings: filed as agonist, dose 0.1-32 µg/ml; summary of the method: as §2
[7] = Toxicity in BALB/c mouse implanted with mouse CT26 cells assessed as decrease in body weight at 25 ug, ip administered once a week in presence of anti-PD-1 antibodies for 23 days; type: organism-based; settings: in vivo, 552 h, dose 25 µg, time 23 day
Summary of the method: (§3)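 CT26 subcutaneous tumor-bearing BALB/c mice (n = 5) were treated from 100 mm³ tumor volume. TLR7/8 agonist was given ip once weekly, alone or with anti-PD-1 antibody (200 μg ip, twice weekly). Body weight was tracked over the treatment period and reported as mean ± SEM.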

[8] = system: CT26; assay: Antitumor activity against mouse CT26 cells implanted in BALB/c mouse assessed as reduction in tumor size at 25 ug, ip administered once a week in presence of anti-PD-1 antibodies and measured every 3 days for 23 days; type: functional, organism-based; settings: dose 25.0 µg, time 23.0 day; summary of the method: as §1
[9] = target: T1, TLR7 and TLR8 (Homo sapiens); assay: Agonist activity at human TLR7/8 expressed in human PBMC cells assessed as induction of TNFalpha production by measuring concentration required to induce maximal response incubated for 12 hrs by multiplexed immunoassay; type: cell-based; settings: filed as agonist; summary of the method: as §2
[10] = system: CT26; assay: Antitumor immunity against mouse CT26 cells implanted in BALB/c mouse assessed as increase in M1 to M2 like TAM ratio at 25 ug, ip administered once a week with anti-PD-1 antibodies for 23 days by flow cytometry analysis; type: functional, organism-based; settings: dose 25.0 µg, time 23.0 day
Summary of the method: (§4)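 CT26-bearing BALB/c mice (n = 5) were treated ip once weekly with agonist, alone or with anti-PD-1 (200 μg, twice weekly). Tumours were harvested 23 days after implantation, enzymatically and mechanically dissociated into single cells, and stained for surface markers plus intracellular FoxP3 after fixation/permeabilisation. Cells were gated within CD45⁺ for CD11c⁺ DCs, CD11b⁺F4/80⁺MHCII⁺ (M1), CD206⁺ (M2), CD3/CD4/CD8, and CD4⁺CD25⁺FoxP3⁺ Treg, then analysed by flow cytometry.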

[11] = system: CT26; assay: Antitumor immunity against mouse CT26 cells implanted in BALB/c mouse assessed as increase in infiltration of CD4+ TH1 cells at 25 ug, ip administered once a week for 23 days by flow cytometry analysis; type: functional, organism-based; settings: dose 25.0 µg, time 23.0 day; summary of the method: as §4
[12] = target: T1, TLR7 and TLR8 (Homo sapiens); assay: Agonist activity at human TLR7/8 expressed in human PBMC cells assessed as induction of IL-12p40 production by measuring concentration required to induce maximal response incubated for 12 hrs by multiplexed immunoassay; type: cell-based; settings: filed as agonist; summary of the method: as §2
[13] = system: CT26; assay: Antitumor activity against mouse CT26 cells implanted in BALB/c mouse assessed as fold increase in infiltration of CD11c+ in tumor cells at 25 ug, ip administered once a week for 23 days by flow cytometry analysis relative to R848; type: functional; settings: dose 25 µg; time 23 day; summary of the method: as §4
[14] = Toxicity in BALB/c mouse implanted with mouse CT26 cells assessed as decrease in body weight at 1.2 g, ip administered on day 4 in combination with anti-PD-1 antibodies measured after 4 days; type: organism-based; settings: in vivo, 96 h, time 4 day; summary of the method: as §3
[15] = system: CT26; assay: Synergistic antitumor activity against mouse CT26 cells implanted in BALB/c mouse assessed as suppression of tumor growth at 12.5 ug, ip administered once a week in presence of anti-PD-1 antibodies and measured every 3 days for 23 days; type: functional, organism-based; settings: dose 12.5 µg, time 23.0 day
[16] = target: T1, TLR7 and TLR8 (Homo sapiens); assay: Agonist activity at human TLR7/8 expressed in human PBMC cells assessed as induction of MIP-1alpha production by measuring concentration required to induce maximal response incubated for 12 hrs by multiplexed immunoassay; type: cell-based; settings: filed as agonist; summary of the method: as §2
[17] = target: T1, TLR7 and TLR8 (Homo sapiens); assay: Agonist activity at human TLR7/8 expressed in human PBMC cells assessed as induction of G-CSF production by measuring concentration required to induce maximal response incubated for 12 hrs by multiplexed immunoassay; type: cell-based; settings: filed as agonist; summary of the method: as §2
[18] = system: CT26; assay: Synergistic antitumor activity against mouse CT26 cells implanted in BALB/c mouse assessed as reduction in tumor size at 25 ug, ip administered once a week in presence of anti-PD-1 antibodies and measured every 3 days for 23 days; type: functional, organism-based; settings: dose 25.0 µg, time 23.0 day
[19] = system: CT26; assay: Antitumor immunity against mouse CT26 cells implanted in BALB/c mouse assessed as increase in infiltration of CD4+ TH1 cells at 25 ug, ip administered once a week with anti-PD-1 antibody for 23 days by flow cytometry analysis; type: functional, organism-based; settings: dose 25.0 µg, time 23.0 day; summary of the method: as §4
[20] = system: CT26; assay: Antitumor activity against mouse CT26 cells implanted in BALB/c mouse assessed as tumor growth inhibition at 25 ug, ip administered once a week and measured every 3 days for 23 days relative to control; type: functional; settings: dose 25 µg; time 23 day; summary of the method: as §1
[21] = system: CT26; assay: Antitumor immunity against mouse CT26 cells implanted in BALB/c mouse assessed as increase in infiltration of CD8+ T cytotoxic lymphocytes at 25 ug, ip administered once a week for 23 days by flow cytometry analysis; type: functional, organism-based; settings: dose 25.0 µg, time 23.0 day; summary of the method: as §4
[22] = Toxicity in BALB/c mouse implanted with mouse CT26 cells assessed as reduction in survival at 25 ug, ip administered once a week in presence of anti-PD-1 antibodies and measured 60 days post tumor implantation; type: organism-based; settings: in vivo, 1440 h, dose 25 µg, time 60 day
Summary of the method: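 Survival study in CT26-bearing BALB/c mice (n = 10 per group), treated from a tumor volume of 100 mm³. Dosing was 25 μg agonist ip once weekly plus anti-PD-1 antibody at 200 μg ip twice weekly; IgG isotype was the control. Mice were euthanized on signs of distress or at a total tumor size of 2000 mm³.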

Structure (SMILES): COCCNc1nc(N)nc2ccc(Cc3ccc(CN(C)C)cc3)nc12
- Activity [1]: Toxic
- TGI [2]: 82.8%
- Activity [3]: Active
- Activity [4]: Active
- Activity [5]: Active
- Activity [6]: Active
- Activity [7]: Non-Toxic

Structure (SMILES): CCCCNc1nc(N)nc2ccc(Cc3ccc(CN(C)C)cc3)nc12
- Activity [8]: Active
- ECmax [9]: 0.1 µg/mL
- Activity [10]: Active
- Activity [11]: Active
- ECmax [12]: 0.1 µg/mL
- fold change (FC) [13]: 2
- Activity [14]: Non-Toxic
- Activity [15]: Active
- ECmax [16]: 0.1 µg/mL
- ECmax [17]: 0.1 µg/mL
- Activity [18]: inactive
- Activity [19]: Active
- TGI [20]: >96.5%
- Activity [21]: Active
- Activity [22]: Non-Toxic

Source: ChEMBL document CHEMBL5036324 (J Med Chem, 2021)
